The list is not random: actives were taken first. Their share in the collection is about 1.8%.
SIAE inh: human SIAE inhibition, primary screen | 0.69% of 370,000 active | inhibition, % at 9.66 µM | SIAE FP-Rh probe binding, fluorescence polarization | AID 1053197 | Q9HAT2;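 active = inhibition above a cutoff: mean of compounds within the control limits plus 3 SD of those, cut at about 17% in these data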
HTRA1 inh: inhibitors of human serine peptidase HTRA1. Q92743. recombinant HTRA1, FP-rhodamine activity-based probe, fluorescence polarization. 0.5% of 340,000 active. inhibition, % at 5.96 µM; in the data active = inhibition above about 36%
Target sequence (Q92743 whole entry, looked up): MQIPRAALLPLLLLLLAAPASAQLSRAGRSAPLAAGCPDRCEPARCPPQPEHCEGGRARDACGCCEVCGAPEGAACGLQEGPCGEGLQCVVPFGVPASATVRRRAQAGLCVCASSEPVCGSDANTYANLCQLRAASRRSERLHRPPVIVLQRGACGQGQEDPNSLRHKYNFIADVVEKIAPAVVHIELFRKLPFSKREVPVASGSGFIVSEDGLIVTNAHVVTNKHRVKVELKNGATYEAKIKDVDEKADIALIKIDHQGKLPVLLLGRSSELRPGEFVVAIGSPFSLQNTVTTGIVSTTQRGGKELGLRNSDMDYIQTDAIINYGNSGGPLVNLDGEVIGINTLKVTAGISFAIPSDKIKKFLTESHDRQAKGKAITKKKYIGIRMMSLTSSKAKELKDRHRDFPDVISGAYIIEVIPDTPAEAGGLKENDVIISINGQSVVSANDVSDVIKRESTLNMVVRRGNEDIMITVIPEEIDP
mABHD4 FP: ABHD4 (mouse) inhibition, primary FP screen; inhibition, % at 8.92 µM; AID 720543; 0.54% of 370,000 active; purified mABHD4, FP-Rh probe fluorescence polarization; Q8VD66;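 active = inhibition exceeding the mean over every tested compound plus 3 SD, cut at about 30% in these data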
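Assay system: mABHD4 protein; medium: HEPES pH 7.0, NaCl, Pluronic buffer; dosing: 8.92 µM, single dose; schedule: 45 min + 60 min at 25 °C; signal: FP readout, ex 525 nm / em 598 nm; read-out: normalized percent inhibition of probe labeling; repeats: single replicate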
TCR CD3 inh: blocks the human TCR-CD3 interaction. inhibition, % at 9.4 µM. 0.37% of 360,000 active. TAMRA-labeled TCR probe fluorescence, biochemical. AID 651800; in the data active = inhibition above about 19%;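 note: recombinant mutant TCR 2C K166C tagged with TAMRA read by polarization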
ARNT TACC3 PPI: ARNT/TACC3 interaction disruption | Q9Y6A5 | AlphaScreen His-ARNT PAS-B/GST-TACC3 binding, luminescence; TACC3 fragment carries E629A point mutation | inhibition, % at 9.99 µM | 0.66% of 390,000 active | AID 623870;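 active = mean inhibition of replicates at least 50% and at least half of replicates each reaching 50%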
Each line names hits and unclear results; the compound was inactive in the other large screens.

O=C(NNC(=O)C12CC3CC(CC(C3)C1)C2)c1ccccn1	ARNT TACC3 PPI 75.1
CC(=O)c1cc(O)c2ccccc2c1O	mABHD4 FP 38.6
O=C(Nc1ccccc1)c1ccccc1NC(=O)c1ccccc1[N+](=O)[O-]	none
O=C(NCc1ccccn1)c1n[nH]c2ccccc12	ARNT TACC3 PPI 24
COc1cc2c(cc1OC)-c1cc(NC3CC3)nc(=O)n1CC2	ARNT TACC3 PPI 53.1
CC1CCCCN1S(=O)(=O)c1ccc(C(=O)Nc2nnc(C3CC3)o2)cc1 (stereo unspecified)	ARNT TACC3 PPI 46
Cc1ccc(-c2ccc3c(c2)O[C@@H](CN(C)Cc2cncnc2)[C@@H](C)CN([C@@H](C)CO)S3(=O)=O)cc1	none (no result: SIAE inh, HTRA1 inh, mABHD4 FP, TCR CD3 inh)
CCc1[nH]nc2c1C(c1cccc(OC(=O)N3CCOCC3)c1)C(C#N)=C(N)O2 (stereo unspecified)	SIAE inh 25.0
CO[C@H]1CN(C)C(=O)c2cc(NC(=O)c3ccccc3F)ccc2OC[C@H](C)N(C(C)=O)C[C@H]1C	none (no result: SIAE inh, HTRA1 inh, mABHD4 FP, TCR CD3 inh)
COc1cc(NCCCCCCCN)c2ncccc2c1	none (no result: SIAE inh, mABHD4 FP, TCR CD3 inh)
O=C(N/N=C/c1ccccn1)c1cc(-c2ccncc2)nc2ccccc12	ARNT TACC3 PPI 68.2
COc1cc2c(cc1OC)-c1cc(NC3CCCCC3)nc(=O)n1CC2	ARNT TACC3 PPI 46.2
CC(C)C(=O)Nc1ccc(-c2nc3ccccc3c(=O)o2)cc1	ARNT TACC3 PPI 16
COc1ccc(C(=O)N/N=C/c2cccc3cccnc23)cc1	ARNT TACC3 PPI 88
C/C(=N\NC(=O)C1COc2ccccc2O1)c1ccccn1 (stereo unspecified)	ARNT TACC3 PPI 64.1
CCOc1ccc(C(=O)N/N=C/c2cccc3cccnc23)cc1	ARNT TACC3 PPI 65
O=S(=O)(c1ccc(NC(=S)N/N=C/c2cccc(Oc3ccccc3)c2)cc1)N1CCOCC1	none
CC(C)(C)N/N=C/c1cc(Cl)cc([N+](=O)[O-])c1O	none
Cc1cccc(/N=C/c2c(O)ccc3oc4c(c23)CCCC4)n1	none (no result: SIAE inh, mABHD4 FP, TCR CD3 inh)
COc1ccc(C(=O)Nc2ccc3c(c2)OCCO3)cc1	none
COc1ccc(/C=N/NC(=O)c2cnccn2)cc1O	none
CCOc1ccccc1C(=O)N/N=C/c1cccc2cccnc12	ARNT TACC3 PPI 72
O=C(O)CC1S/C(=N/N=C/C=C/c2ccccc2)NC1=O (stereo unspecified)	none
COc1ccccc1NC(=O)Cc1csc(NC(=S)Nc2ccccc2)n1	none
COc1cc(NC(C)CCCN)c2ncccc2c1 (stereo unspecified)	ARNT TACC3 PPI 36
COc1ccc(C2COc3cc(O)ccc3C2)c(OC)c1O (stereo unspecified)	none
O=C(NCCO)c1cc2ccccc2cc1O	none
CNC(=S)Nc1cc(C(=O)N2CCCC2)ccc1N1CCCC1	none
CC(=O)N(c1ccc2oc(=O)sc2c1)S(=O)(=O)c1ccccc1	none
C[C@H]1CCCCO[C@H](CN(C)CC2CCCCC2)[C@@H](C)CN([C@@H](C)CO)C(=O)c2cc(NC(=O)Cc3ccccc3)ccc2O1	none (no result: SIAE inh, HTRA1 inh, mABHD4 FP, TCR CD3 inh)
C/C(=N\NC(=O)c1cc(-c2cccs2)nc2ccccc12)c1ccccn1	ARNT TACC3 PPI 72.5
O=c1cc[nH]c2c1ccc1c(=O)cc[nH]c12	ARNT TACC3 PPI 73.9
Cc1cc(N(C)N)nc(NC(=O)NS(=O)(=O)c2ccccc2Cl)n1	ARNT TACC3 PPI 58.7
C/C=C/c1ccc2c(c1)O[C@@H](CN(C)C(=O)NCCC)[C@H](C)CN([C@@H](C)CO)S2(=O)=O	none (no result: SIAE inh, HTRA1 inh, mABHD4 FP, TCR CD3 inh)
CCN(CC)CCCNC1=C(Cl)C(=O)c2ccccc2C1=O	ARNT TACC3 PPI 14.9
COc1cc(OC)c(-c2c3cc(O)c(=O)cc-3oc3cc(O)c(O)cc23)cc1OC	none (no result: ARNT TACC3 PPI)
COc1ccc(-c2cc(=O)[nH][nH]2)cc1OC	ARNT TACC3 PPI 49.7
Cc1ccc(S(=O)(=O)N(C)C[C@@H]2OCCCC[C@H](C)Oc3ccc(NC(=O)C4CCCCC4)cc3C(=O)N([C@@H](C)CO)C[C@H]2C)cc1	none (no result: SIAE inh, HTRA1 inh, mABHD4 FP, TCR CD3 inh)
CCNC(=O)C[C@H]1C=C[C@@H](NS(=O)(=O)c2ccc(F)cc2)[C@H](CO)O1	none (no result: SIAE inh, HTRA1 inh, mABHD4 FP, TCR CD3 inh)
CCSC1=NC(C)(C)C=C(/C=C/c2ccc(Cl)cc2Cl)N1	ARNT TACC3 PPI 45.0
C=CCSc1nnc(-c2cc3c(-c4ccccc4)nn(C)c3s2)n1C	ARNT TACC3 PPI 48.0
CSCC[C@H](NC(=O)OC(C)(C)C)C(=O)N/N=C/c1cccc2cccnc12	ARNT TACC3 PPI 62
[N-]=[N+]=Nc1ccccc1C[C@]1(C(=O)NCc2ccccc2)COC(c2ccc(OCCCO)cc2)=N1	none (no result: SIAE inh, HTRA1 inh, mABHD4 FP, TCR CD3 inh)
Cc1cc(C)cc(OCC(=O)NNC(=O)c2ccccn2)c1	ARNT TACC3 PPI 68.1
CC(=O)N1CCN(c2ccc(NCc3cccs3)cc2)CC1	none
O=C(C[C@H]1CC[C@H]2NC[C@H](O)COC[C@@H]2O1)NCc1ccc2c(c1)OCO2	none (no result: SIAE inh, HTRA1 inh, mABHD4 FP, TCR CD3 inh)
C[C@@H]1CCCCO[C@H](CN(C)C(=O)Nc2ccc(F)cc2)[C@@H](C)CN([C@H](C)CO)C(=O)c2cc(NS(C)(=O)=O)ccc2O1	none (no result: SIAE inh, HTRA1 inh, mABHD4 FP, TCR CD3 inh)
CC(C)(C)c1ccc(OCCNCc2ccccc2)cc1	none
COCCCNc1nc(=S)[nH]c2cc(OC)c(OC)cc12	ARNT TACC3 PPI 64
CC(=O)c1ccc(NC(=O)c2ccc3nc(-c4ccco4)c(-c4ccco4)nc3c2)cc1	HTRA1 inh 39 (no result: SIAE inh, mABHD4 FP, TCR CD3 inh)
O=c1cc[nH]c2c(Cl)cccc12	none
COc1ccc(CC(=O)NNC(=O)c2ccccn2)cc1	ARNT TACC3 PPI 48.1
O=C(NNC(=O)C12CC3CC(CC(C3)C1)C2)c1cnccn1	none
O=C(C[C@H]1CC[C@H]2[C@@H](COC[C@@H](O)CN2C(=O)c2ccncc2)O1)NCc1cccc(F)c1	none (no result: SIAE inh, HTRA1 inh, mABHD4 FP, TCR CD3 inh)
COc1ccc(NC(=O)CCOc2ccccc2)cc1	none
Cc1ccc(-c2cc(C(F)(F)F)n3nc(C(=O)Nc4ccon4)cc3n2)cc1C	none
COc1ccc(-c2cc(C(F)(F)F)n3nc(C(=O)Nc4cc(C)on4)cc3n2)cc1OC	SIAE inh 18.1
O=C(C[C@@H]1CC[C@@H](NS(=O)(=O)c2ccccc2)[C@H](CO)O1)NCc1ccncn1	none (no result: SIAE inh, HTRA1 inh, mABHD4 FP, TCR CD3 inh)
CCOc1cc(CNc2ccc(O)cc2)cc(Br)c1OCc1ccccc1F	HTRA1 inh 44 (no result: SIAE inh, mABHD4 FP, TCR CD3 inh)
OC[C@H]1Nc2ccc(-c3cccc(F)c3)cc2[C@H]2[C@@H]1CCN2Cc1ccncc1	none (no result: SIAE inh, HTRA1 inh, mABHD4 FP, TCR CD3 inh)

Bioassay records as filed in PubChem.
